In general, IC50 refers to the midpoint of a concentration-inhibition curve. Broadly, the inhibition is the relative decrease from the control value, in per cent.

≈ marks a conversion by molar mass, not a printed value.

Test [1] can be described thus: Cytotoxicity against human KBVIN cells by MTT assay. In kind it is functional, cell-based. An outline of the steps:
(§1)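 MTT colorimetric assay of cell viability. IC50 is expressed in μg/mL as the mean of 3 determinations.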
(In general: Tetrazolium assays rely on reduction of a dye to a coloured formazan, in cell work by metabolically active cells.)

The next test deals with A549. Description: Cytotoxicity against human A549 cells by MTT assay. It is filed as functional, cell-based. An outline of the steps:
as §1

A further test deals with DU-145. In words: Cytotoxicity against human DU145 cells by MTT assay. In kind it is functional, cell-based. An outline of the steps: as §1
Test [2] in a line: Antiinflammatory activity in human neutrophils assessed as inhibition of fMLP/CB-induced superoxide anion generation at 10 ug/mL after 15 mins by cytochrome c reduction assay. In kind it is functional. The conditions noted are these: Neutrophil, 0.25 h. An outline of the steps:
(§2)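 Human neutrophils stimulated with fMLP/CB; superoxide anion generation and elastase release were measured. IC50 is the concentration giving 50% inhibition. Where 50% inhibition was not reached at any tested dose, % inhibition at 10 μg/mL is reported. Mean ± S.E.M., n = 3-5.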

Test [3] in a line: Antiinflammatory activity in human neutrophils assessed as inhibition of fMLP/CB-induced elastase release using MeO-Suc-Ala-Ala-Pro-Val-MC as substrate at 10 ug/mL by spectrophotometry. In kind it is functional. The settings on record: Neutrophil. An outline of the steps:
as §2

The test system of another test is Neutrophil. Description: Ratio of PMSF IC50 to compound IC50 for antiinflammatory activity in human neutrophils assessed as inhibition of fMLP/CB-induced elastase release. It is filed as functional.
The test system of another test is KB. Description: Cytotoxicity against human KB cells by MTT assay. In kind it is functional, cell-based. The method, boiled down: as §1
Test [4] can be described thus: Antiinflammatory activity in human neutrophils assessed as inhibition of fMLP/CB-induced superoxide anion generation after 15 mins by cytochrome c reduction assay. It is filed as functional, cell-based. The conditions noted are these: Neutrophil, 0.25 h. The method, boiled down:
as §2

Test [5] is described as follows: Antiinflammatory activity in human neutrophils assessed as inhibition of fMLP/CB-induced elastase release using MeO-Suc-Ala-Ala-Pro-Val-MC as substrate by spectrophotometry. It is filed as functional, cell-based. The settings on record: Neutrophil. The method, boiled down:
as §2

Test [6] in a line: Antiinflammatory activity in human neutrophils pretreated with cytochalasin B assessed as inhibition of fMLP/CB-induced superoxide anion generation after 15 mins by cytochrome c reduction assay. The conditions noted are these: Neutrophil. It is filed as functional, cell-based. The method, boiled down: as §2
A short description of test [7]: Antiinflammatory activity in human neutrophils assessed as inhibition of induced superoxide anion generation at 10 ug/mL after 15 mins by cytochrome c reduction assay in the absence of fMLP/CB. It is filed as functional. The settings on record: Neutrophil, 0.25 h.
Test [8] is described as follows: Antiinflammatory activity in human neutrophils assessed as inhibition of elastase release using MeO-Suc-Ala-Ala-Pro-Val-MC as substrate at 10 ug/mL by spectrophotometry in the absence of fMLP/CB. It is filed as functional. The settings on record: Neutrophil.

On to `CC(C)=CCOc1ccc2c(=O)c3c(OCC=C(C)C)cc(OCC=C(C)C)cc3oc2c1`, for which the figures for the half-maximal inhibitory concentration (IC50) (in test [1]; with A549; with DU-145) were over 10 µg/mL, over 10 µg/mL and 6.3 µg/mL (≈ 14 µM), respectively. Besides, the inhibition at 10 µg/mL in [2] is 64.3%; in [3], 54.9%.

Take `CC1(C)C=Cc2c(cc3oc4cc(O)ccc4c(=O)c3c2O)O1`: the “Ratio IC50” value in the test with Neutrophil is 15. The IC50 in the test on KB worked out at 4.6 µg/mL (≈ 14.8 µM); in test [1], 5.5 µg/mL (≈ 17.7 µM); in the test with A549 it was 5.8 µg/mL (≈ 18.7 µM); in the test on DU-145, 4.4 µg/mL (≈ 14.2 µM); in test [4], 0.46 µg/mL (≈ 1.48 µM); in [5], 0.64 µg/mL (≈ 2.06 µM).

On to `CC(C)=CCC[C@]1(C)C=Cc2c(O)c3c(c(CC=C(C)C)c2O1)O[C@]12C(=C[C@@H]4C[C@H]1C(C)(C)O[C@@]2(C/C=C(/C)C(=O)O)C4=O)C3=O` [GAMBOGIC ACID], for which the 50% inhibitory concentration (IC50) was 0.3 µg/mL (≈ 0.477 µM) in the test on KB, 0.4 µg/mL (≈ 0.636 µM) in test [1], 0.5 µg/mL (≈ 0.795 µM) in the test with A549 and 0.3 µg/mL (≈ 0.477 µM) in the test with DU-145.

Take `COc1ccc2c(=O)c3c(O)cc(OC)cc3oc2c1`: the IC50 (in test [1]; in the test on A549; in the test with DU-145) was over 10 µg/mL throughout. In addition, the inhibition at 10 µg/mL in [2] worked out at 31.3%; in test [3], 26.5%.

`CC(C)=CCc1c(O)cc2oc3cc(O)ccc3c(=O)c2c1O`: the values for the IC50 (in test [1]; with A549; in the test on DU-145) were 5.4 µg/mL (≈ 17.3 µM), 6.2 µg/mL (≈ 19.9 µM) and 3.8 µg/mL (≈ 12.2 µM), respectively. Moreover, the inhibition at 10 µg/mL in test [2] came to 45.2%; in test [3], 56.3%.

Consider `CC(C)=CCc1c(O)cc2oc3c(CC=C(C)C)c(O)ccc3c(=O)c2c1O`, for which the figures for the half-inhibitory concentration (IC50) (in test [1]; with A549; in the test on DU-145) were 4.4 µg/mL (≈ 11.6 µM), 5 µg/mL (≈ 13.1 µM) and 2.8 µg/mL (≈ 7.36 µM), respectively. Besides, the inhibition at 10 µg/mL in [2] worked out at 31.6%; in test [3], 67.2%.

Regarding `CC(=O)O[C@H]1C(=O)[C@@]2(C)[C@H]([C@H](OC(=O)c3ccccc3)[C@]3(O)C[C@H](OC(=O)[C@H](O)[C@@H](NC(=O)c4ccccc4)c4ccccc4)C(C)=C1C3(C)C)[C@]1(OC(C)=O)CO[C@@H]1C[C@@H]2O` [PACLITAXEL], the half-inhibitory concentration (IC50) worked out at 0.0016 µg/mL (≈ 0.00187 µM) in the test with KB, 0.0011 µg/mL (≈ 0.00129 µM) in test [1] and 0.0024 µg/mL (≈ 0.00281 µM) in the test on DU-145.

Regarding `CC1(C)Oc2cc3oc4cc(O)ccc4c(=O)c3c(O)c2C(O)C1O` (configuration not stated), the concentration for half-maximal inhibition (IC50) in the test with KB was 6.3 µg/mL (≈ 18.3 µM); in [1] it was 6.8 µg/mL (≈ 19.7 µM); in the test on A549, 5.9 µg/mL (≈ 17.1 µM); with DU-145 it was 5.4 µg/mL (≈ 15.7 µM); in test [4], 2.49 µg/mL (≈ 7.23 µM). Moreover, in test [3], the inhibition at 10 µg/mL stood at 35.3%.

Regarding `O=S(=O)(F)Cc1ccccc1` [PHENYLMETHYLSULFONYLFLUORIDE], in test [5], the half-inhibitory concentration (IC50) was determined as 131 µg/mL (≈ 752 µM).

For `CC1(C)Oc2cc(O)c3c(=O)c4ccc(O)cc4oc3c2C(O)C1O` (configuration not stated), the IC50 in the test with KB is over 10 µg/mL; in [1] it was 0.8 µg/mL (≈ 2.32 µM); in the test with A549, 9.9 µg/mL (≈ 28.8 µM); in the test with DU-145 it was 6.7 µg/mL (≈ 19.5 µM). In addition, the values for the inhibition at 10 µg/mL in test [2] and in [3] were 8.63% and 6.37%, respectively.

Take `CC(C)=CCCC1(C)C=Cc2c(cc(O)c3c(=O)c4ccc(O)cc4oc23)O1` (configuration not stated): in the test with Neutrophil, the “Ratio IC50” value is reported as 200. Besides, the IC50 in the test on KB was determined as 5.3 µg/mL (≈ 14 µM); in test [1], 5.7 µg/mL (≈ 15.1 µM); with A549, 5.1 µg/mL (≈ 13.5 µM); in the test with DU-145, 5.2 µg/mL (≈ 13.7 µM); in test [6], 35.6 µg/mL (≈ 94.1 µM); in [5], 0.49 µg/mL (≈ 1.29 µM).

In the case of `c1ccc2c(c1)[I+]c1ccccc1-2` [DIPHENYLENEIODONIUM], the IC50 in test [4] turned out to be 0.7 µg/mL.

Turning to `CC(C)=CCc1c(O)c(CC=C(C)C)c2oc3cc(O)ccc3c(=O)c2c1O`, the half-maximal inhibitory concentration (IC50) in [1] amounted to 6.7 µg/mL (≈ 17.6 µM); with A549 it was 6.4 µg/mL (≈ 16.8 µM); in the test on DU-145 it was 3.9 µg/mL (≈ 10.3 µM). Further, the inhibition at 10 µg/mL stood at 101% in test [7] and 102% in test [8].

Turning to `CC(C)=CCOc1ccc2c(=O)c3c(O)c(CC=C(C)C)c(OCC=C(C)C)cc3oc2c1`, the IC50 amounted to 7.5 µg/mL (≈ 16.7 µM) in test [1], 7.9 µg/mL (≈ 17.6 µM) in the test with A549 and 4.3 µg/mL (≈ 9.59 µM) in the test on DU-145. The figures for the inhibition at 10 µg/mL in [2] and in [3] were 10.1% and 7.56%, respectively.

`CC(C)=CCCC1(C)Oc2cc3oc4cc(O)ccc4c(=O)c3c(O)c2C(O)C1O` (configuration not stated): in the test on Neutrophil, the “Ratio IC50” value is given as 15. Further, the concentration for half-maximal inhibition (IC50) in the test with KB was over 10 µg/mL; in test [1], over 10 µg/mL; with A549 it was over 10 µg/mL; in the test with DU-145, over 10 µg/mL; in test [4], 4.3 µg/mL (≈ 10.4 µM); in [5] it was 5.75 µg/mL (≈ 13.9 µM).

As to `CC1(C)C=Cc2c(cc(O)c3c(=O)c4ccc(O)cc4oc23)O1`, the IC50 in the test on KB stood at 4.8 µg/mL (≈ 15.5 µM); in test [1] it was 0.9 µg/mL (≈ 2.9 µM); in the test with A549, 5.8 µg/mL (≈ 18.7 µM); with DU-145 it was 5.1 µg/mL (≈ 16.4 µM); in test [4], 3.97 µg/mL (≈ 12.8 µM). In addition, the inhibition at 10 µg/mL in test [3] turned out to be 18.4%.

Regarding `CC(C)=CCCC1(C)Oc2cc(O)c3c(=O)c4ccc(O)cc4oc3c2C(O)C1O` (configuration not stated), the “Ratio IC50” value in the test on Neutrophil is 15. For the same molecule, the IC50 is over 10 µg/mL in the test on KB; over 10 µg/mL in test [1]; over 10 µg/mL with A549; over 10 µg/mL with DU-145; 2.56 µg/mL (≈ 6.21 µM) in [4]; 8.46 µg/mL (≈ 20.5 µM) in test [5].

With `CC(C)=CCOc1cc(O)c2c(=O)c3ccc(O)cc3oc2c1`, the concentration for half-maximal inhibition (IC50) in test [1] was determined as 5.3 µg/mL (≈ 17 µM); in the test on A549 it was 6.9 µg/mL (≈ 22.1 µM); with DU-145, 3.7 µg/mL (≈ 11.8 µM); in test [4], 20.2 µg/mL (≈ 64.7 µM). The inhibition at 10 µg/mL in test [3] was found to be 4.21%.

For the molecule `O=c1c2ccc(O)cc2oc2cc(O)cc(O)c12`, the IC50 was over 10 µg/mL in test [1], over 10 µg/mL in the test with A549, over 10 µg/mL in the test on DU-145 and 5.84 µg/mL (≈ 23.9 µM) in test [4]. Also, the inhibition at 10 µg/mL in [3] is 16%.

`CC(C)=CCOc1ccc2c(=O)c3c(O)cc(OCC=C(C)C)cc3oc2c1`: the values for the concentration for half-maximal inhibition (IC50) (in test [1]; with A549; in the test on DU-145) were over 10 µg/mL, 9.3 µg/mL (≈ 24.4 µM) and over 10 µg/mL, respectively. Further, the inhibition at 10 µg/mL in test [2] worked out at 5.32%; in [3], 13.3%.

With `CC(C)=CCCC1(C)C=Cc2c(cc3oc4cc(O)ccc4c(=O)c3c2O)O1` (configuration not stated), the “Ratio IC50” value in the test on Neutrophil is on record as 15. Besides, the half-maximal inhibitory concentration (IC50) was 6.2 µg/mL (≈ 16.4 µM) with KB; 6 µg/mL (≈ 15.9 µM) in [1]; 6.6 µg/mL (≈ 17.4 µM) with A549; 6.2 µg/mL (≈ 16.4 µM) in the test with DU-145; 5.43 µg/mL (≈ 14.3 µM) in [4]; 8.75 µg/mL (≈ 23.1 µM) in test [5].

For `COc1ccc2c(=O)c3c(O)cc(O)cc3oc2c1`, the concentration for half-maximal inhibition (IC50) (in test [1]; in the test with A549; with DU-145) was over 10 µg/mL each time. Moreover, the inhibition at 10 µg/mL in [2] turned out to be 45.2%; in [3] it was 23.6%.

For the origin of these results see ChEMBL document CHEMBL2029342, “Design and synthesis of gambogic acid analogs as potent cytotoxic and anti-inflammatory agents” (Bioorg Med Chem Lett, 2012).
